Results published in paper PMC4168015 (Journal of biomolecular screening, 2013).
Entries after “also recorded” stand apart in the source; their conditions may differ. Like-named read-outs stand apart in the source and are kept apart here.

How the values were obtained:
[1] = molecular target: SCF^Skp2 (E3) ubiquitination of p27 (Homo sapiens, UniProt Q13309); assay: In vitro p27 ubiquitination assay; assay type: biochemical
How it was run: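 Mouse p27 translated in rabbit reticulocyte lysate with [35S]-methionine and phosphorylated by recombinant CDK2–cyclin E. It was then mixed with 100 nM E1, 200 nM His-Cdc34, 100 nM SCFSkp2, 50 nM Cks1, 10 μM ubiquitin, 10 μM methylated ubiquitin, ATP regeneration system, 1 μM ubiquitin aldehyde and 1 μM MG132. Run 30 min, 30 °C; products read by SDS-PAGE/phosphorimager. Test compound 40 μM.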

Skp2-Cks1 interaction = Skp2-Cks1 interaction (Homo sapiens, UniProt P61024+Q13309); assay: AlphaScreen assay for Skp2-Cks1 interaction; assay type: binding
K562 leukemia cell lines = conditions: read-out: GI50 against K562 leukemia cell lines; cited from earlier work
p210^bcr-abl = conditions: read-out: IC50 against p210^bcr-abl in vitro; cited from earlier work
[2] = tested on: mink lung epithelial cell line stably expressing GFP-p27; assay: GFP-p27 stabilization in mink lung epithelial cell line; assay type: cell-based; conditions: for endogenous p27 level: mink lung epithelial cell line; for stabilization of GFP-p27: mink lung epithelial cell line stably expressing GFP-p27
Cks1 (Homo sapiens) [3] = molecular target: Cks1 (Homo sapiens) (UniProt P61024); assay: ITC; conditions: cited from earlier work
Sequence of Cks1 (Homo sapiens) (P61024 2-79): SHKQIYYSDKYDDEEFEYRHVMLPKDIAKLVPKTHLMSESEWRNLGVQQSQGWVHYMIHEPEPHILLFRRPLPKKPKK

Cks1 (Homo sapiens) [4] = molecular target: Cks1 (Homo sapiens) (UniProt P61024); conditions: cited from earlier work
[5] = read-out: p27 Ub IC50, in vitro p27 ubiquitination
[6] = read-out: Inhibition of Skp2-Cks1 IC50, AlphaScreen, GST-Skp2/Skp1 20 nM, Cks1 200 nM

Sequence of Skp2 (Q13309 whole entry): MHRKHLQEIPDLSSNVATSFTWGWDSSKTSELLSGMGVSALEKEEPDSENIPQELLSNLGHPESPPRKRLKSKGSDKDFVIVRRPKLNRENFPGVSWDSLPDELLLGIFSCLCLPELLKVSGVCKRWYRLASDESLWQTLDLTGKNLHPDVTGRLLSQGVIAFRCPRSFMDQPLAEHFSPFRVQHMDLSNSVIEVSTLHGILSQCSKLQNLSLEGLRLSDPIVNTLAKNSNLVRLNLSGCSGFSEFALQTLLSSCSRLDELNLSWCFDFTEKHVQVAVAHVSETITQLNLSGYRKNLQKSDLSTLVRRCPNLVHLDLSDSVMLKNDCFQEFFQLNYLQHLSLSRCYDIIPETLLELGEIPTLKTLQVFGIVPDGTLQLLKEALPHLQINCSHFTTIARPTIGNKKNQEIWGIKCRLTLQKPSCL

Row | Compound | IC50 [1, 5] [µM] | IC50 (Skp2-Cks1 interaction; [6]) [µM] | effect on p27 ubiquitination in vitro (in words) [1] | effect on Skp2-Cks1 interaction (in words) (Skp2-Cks1 interaction; AlphaScreen) | also measured
1 | O=C1C=CC(=O)C=C1 [BQ, 1,4-benzoquinone, reference compound] |  |  | no effect | no effect | IC50 [1]: > 300 µM; IC50 (Skp2-Cks1 interaction): 626 ± 65.7 µM
2 | O=C(OCC12CC3CC(CC(C3)C1)C2)c1ccc(NCc2cc(O)ccc2O)cc1 [Compound 857] | ~30 | 36 ± 6.2 |  | blocked the Skp2-Cks1 interaction at low μM concentrations | GI50 (K562 leukemia cell lines): 12.8 µM; IC50 (p210^bcr-abl): 12.6 µM; endogenous p27 level [2]: increases only marginally; stabilization of GFP-p27 [2]: dose-dependent stabilization; effect on p27 ubiquitination in vitro (in words) ([1]; listed as NSC689857): impeded p27 polyubiquitination in a dose-dependent manner; also recorded: inhibited p27 ubiquitination in vitro
3 | Cc1cc(O)ccc1O [MHQ, methylhydroquinone, reference compound] |  |  | no effect | no effect | IC50 [1]: > 300 µM; IC50 (Skp2-Cks1 interaction): 434 ± 39.5 µM
4 | COC(=O)c1ccc(CCc2cc(O)ccc2O)cc1 [NSC681152] | ~80 | 75.6 ± 6.8 | impeded p27 polyubiquitination in a dose-dependent manner; also recorded: inhibited p27 ubiquitination in vitro | blocked the Skp2-Cks1 interaction at low μM concentrations | GI50 (K562 leukemia cell lines): 18.5 µM; IC50 (p210^bcr-abl): 2.64 µM; endogenous p27 level [2]: increases only marginally; stabilization of GFP-p27 [2]: dose-dependent stabilization
5 | Skp2 (from UniProt Q13309) |  |  |  |  | Kd (Cks1 (Homo sapiens) [3]): 0.014 µM; Kd (Cks1 (Homo sapiens) [4]): 0.14 µM

Now from value to compound, other results behind:

Row | IC50 [1, 5] [µM] | IC50 (Skp2-Cks1 interaction; [6]) [µM] | Compound | effect on p27 ubiquitination in vitro (in words) [1] | effect on Skp2-Cks1 interaction (in words) (Skp2-Cks1 interaction; AlphaScreen) | also measured
6 | > 300 | 1090 ± 189 | CCCCC(=O)c1ccc(OC)c(C)c1 [Compound A857] |  |  | 
7 | > 300 | 8310 ± 1460 | CCCCC(=O)c1ccc(OC)c(C)c1 [Compound E857] |  |  | 
8 | ~15 | 71 ± 4.4 | CCCCC(=O)c1ccc(OC)c(C)c1 [Compound Q857] | inhibited p27 ubiquitination in vitro | blocked the Skp2-Cks1 interaction at low μM concentrations | 
